In ChEMBL document CHEMBL1157466, “Antifouling activity of meroditerpenoids from the marine brown alga Halidrys siliquosa” (J Nat Prod, 2008) one finds MIC, LC50 and EC50 data, which are given here for eight molecules.

The test system of one series is Cobetia marina. As to the kind of experiment: Antibacterial activity against Cobetia marina ATCC 25374 after 24 hrs by microtiter broth dilution method. The series is classed as functional. In short, it runs like this:
(§1)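 Marine bacteria at 2×10^8 cells/mL incubated with compound (0.5, 1, 2.5, 5, 10, 25, 50, 100 µg/mL) in Mueller Hinton broth supplemented with NaCl (15 g/L), 25 °C, 24 h, 96-well format. Six replicates per treatment alongside a seawater control. MIC read against the seawater control by microtiter broth dilution.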
In general terms: Dilution methods test growth across graded concentrations, often in twofold steps.

Series [1] in a line: Toxicity against Balanus amphitrite stage 2 nauplii after 24 hrs. The class given is organism-based. Conditions: amphibalanus amphitrite, in vivo. In short, it runs like this: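 Ten to fifteen stage-II barnacle nauplii per well in 2 mL solution; compounds at 0.5, 1, 2.5, 5, 10, 25, 50 and 100 µg/mL; six replicates per treatment and control. Swimming and dead nauplii counted after 24 h exposure; LC50 is the concentration giving 50% mortality relative to control, derived from the dose-response data.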

The test system of a further series is Marinobacterium stanieri. In words: Antibacterial activity against Marinobacterium stanieri ATCC 27130 after 24 hrs by microtiter broth dilution method. The series is classed as functional. In short, it runs like this:
as §1

The subject of another series is Amphibalanus amphitrite. As to the kind of experiment: Antifouling activity in Balanus amphitrite assessed as inhibition of cyprid larvae settlement after 24 hrs. The series is classed as functional, organism-based. In short, it runs like this:
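Cyprids obtained by filtration 4 days after larval release from field-collected adults. 10–15 cyprids per well in 2 mL seawater containing compound at 0.5–100 µg/mL (0.5, 1, 2.5, 5, 10, 25, 50, 100). Kept in darkness at 28 °C for 24 h, six replicates. Larvae scored as dead, settled or swimming under a dissecting microscope. EC50 calculated as 50% settlement inhibition relative to the seawater control.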

The subject of series [2] is Pseudoalteromonas haloplanktis. In words: Antibacterial activity against Pseudoalteromonas haloplanktis after 24 hrs by microtiter broth dilution method. The class given is functional. In short, it runs like this: as §1
A further series concerns Aliivibrio fischeri. As to the kind of experiment: Antibacterial activity against Vibrio fischeri ATCC 7744 after 24 hrs by microtiter broth dilution method. The series is classed as functional. In short, it runs like this:
as §1

[3] abbreviates: Cobetia marina, ATCC 25374, 24 h, read-out: MIC.
[4] abbreviates: Marinobacterium stanieri, ATCC 27130, 24 h, read-out: MIC.
Setting [5] is: Amphibalanus amphitrite, 24 h, read-out: EC50.
Where [6] appears, read: Pseudoalteromonas haloplanktis, 24 h, read-out: MIC.
Setting [7] is: Aliivibrio fischeri, ATCC 7744, 24 h, read-out: MIC.

In brackets after ≈: the same amount, converted by molar mass. Bounds are passed on as bounds.

As a reminder, the MIC is the smallest concentration in the dilution series that meets the test's criterion for growth inhibition. What is called LC50 is the concentration lethal to half of the exposed cells or organisms. Read a low LC50 as greater toxicity. As a reminder, the EC50 is the concentration giving half of the maximal effect.

Regarding `COc1cc(C)c(O)c(C/C=C(\C)CC(=O)/C=C(\C)CCCC(C)C(O)C(=O)C=C(C)C)c1` (stereo in doubt; 8), the MIC with Cobetia marina came out at 10 µg/mL (≈ 21.9 µM); against Marinobacterium stanieri, 10 µg/mL (≈ 21.9 µM); in series [2] it was 10 µg/mL (≈ 21.9 µM); with Aliivibrio fischeri it was 25 µg/mL (≈ 54.7 µM). In series [1], this molecule registered an LC50 at 24 h above 100 µg/mL. Further, the EC50 in the series with Amphibalanus amphitrite was above 100 µg/mL.

As to `COc1cc(C)c(O)c(C/C=C(\C)CC(O)/C=C(\C)CCCC(C)C(=O)C(O)C=C(C)C)c1` (stereo not given), the MIC in the series on Cobetia marina (setting [3]) was determined as 1 µg/mL (≈ 2.18 µM); with Marinobacterium stanieri (setting [4]), 1 µg/mL (≈ 2.18 µM); in series [2] (setting [6]) it was 1 µg/mL (≈ 2.18 µM); in the series on Aliivibrio fischeri (setting [7]), 0.5 µg/mL (≈ 1.09 µM). For the same molecule, the LC50 at 24 h in series [1] was 10 µg/mL (≈ 21.8 µM). In the series with Amphibalanus amphitrite (setting [5]), the EC50 is 5 µg/mL (≈ 10.9 µM).

On to `COc1cc(C)c(O)c(C/C=C(\C)CC(=O)/C=C(/C)CCCC(C)C(O)C(=O)C=C(C)C)c1` (stereo not given), for which the MIC (in the series with Cobetia marina (setting [3]); with Marinobacterium stanieri (setting [4]); in series [2] (setting [6]); in the series with Aliivibrio fischeri (setting [7])) was above 100 µg/mL throughout. This molecule also gave an LC50 at 24 h in series [1] above 100 µg/mL. For the same molecule, the EC50 in the series with Amphibalanus amphitrite (setting [5]) was above 100 µg/mL.

As for `COc1cc(C)c(O)c(C/C=C(\C)CC(=O)/C=C(/C)CCCC(C)C(=O)C(O)C=C(C)C)c1` (stereo not given), the MIC with Cobetia marina (setting [3]) turned out to be 0.5 µg/mL (≈ 1.09 µM); in the series on Marinobacterium stanieri (setting [4]), 1 µg/mL (≈ 2.19 µM); in series [2] (setting [6]) it was 1 µg/mL (≈ 2.19 µM); in the series with Aliivibrio fischeri (setting [7]) it was 0.5 µg/mL (≈ 1.09 µM). Also, in series [1], the LC50 at 24 h is 5 µg/mL (≈ 10.9 µM). Further, the EC50 with Amphibalanus amphitrite (setting [5]) was determined as 1 µg/mL (≈ 2.19 µM).

Take `COc1cc(C)c(O)c(C/C=C(\C)CC(=O)/C=C(\C)CCCC(C)C(=O)C(O)C=C(C)C)c1` (stereo in doubt; 4): the MIC (in the series on Cobetia marina; in the series on Marinobacterium stanieri; in series [2]; in the series with Aliivibrio fischeri) was above 100 µg/mL throughout. Further, in the series with Amphibalanus amphitrite (setting [5]), the EC50 was above 100 µg/mL.

In the case of `COc1cc(C)c(O)c(C/C=C(\C)CC(=O)/C=C(\C)CCCC(C)C(=O)C(O)C=C(C)C)c1` (stereo in doubt; 3), the MIC with Cobetia marina stood at 5 µg/mL (≈ 10.9 µM); against Marinobacterium stanieri it was 5 µg/mL (≈ 10.9 µM); in series [2], 10 µg/mL (≈ 21.9 µM); against Aliivibrio fischeri, 5 µg/mL (≈ 10.9 µM). In series [1], this molecule came in with an LC50 at 24 h above 100 µg/mL.

For the molecule `COc1cc(C)c2c(c1)C=CC(C)(CC(=O)/C=C(\C)CCCC(C)[C@@H](O)C(=O)C=C(C)C)O2` (stereo not given in full), the MIC (in the series with Cobetia marina (setting [3]); in the series on Marinobacterium stanieri (setting [4]); in series [2] (setting [6]); in the series with Aliivibrio fischeri (setting [7])) was above 100 µg/mL throughout. Also, the LC50 at 24 h in series [1] was above 100 µg/mL. Further, the concentration giving a half-maximal response (EC50) in the series with Amphibalanus amphitrite (setting [5]) is above 100 µg/mL.

On to `COc1cc(C)c(O)c(C/C=C(\C)CC(=O)/C=C(\C)CCCC(C)C(O)C(=O)C=C(C)C)c1` (stereo in doubt; 9), for which the MIC is 2.5 µg/mL (≈ 5.47 µM) in the series on Cobetia marina, 1 µg/mL (≈ 2.19 µM) with Marinobacterium stanieri, 1 µg/mL (≈ 2.19 µM) in series [2] and 2.5 µg/mL (≈ 5.47 µM) in the series with Aliivibrio fischeri. Further, the EC50 with Amphibalanus amphitrite came out at 4 µg/mL (≈ 8.76 µM).
